Tests used:
[1] = species: Mus musculus; assay: Biodistribution of [18F]-radiolabeled compound in the mouse bone after 30 minutes (average uptake in (%injected dose)/(% body weight); assay type: ADME, organism-based, Bone element; settings: in vivo, 0.5 h
Summary of the method: (§1)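 Adult male C57 Black mice (about 20 g), anesthetized with 1 mg sodium pentobarbital ip, given 0.1 mL (~0.05 mCi) tracer via tail vein. Killed by cervical dislocation at set times (5–90 min). Organs sampled, counted, weighed. Injected dose measured against weighed standards, minus residual tail activity. %id/g multiplied by body weight gives normalized uptake. Mean ± SD, N = 3 (N = 2 at 5 min).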

[2] = species: Mus musculus; assay: Biodistribution of [18F]-radiolabeled compound in the mouse brain after 90 minutes (average uptake in (%injected dose)/(% body weight); assay type: ADME, organism-based; settings: in vivo, 1.5 h; summary of the method: as §1
[3] = species: Mus musculus; assay: Biodistribution of [18F]-radiolabeled compound in the mouse spleen after 60 minutes (average uptake in (%injected dose)/(% body weight); assay type: ADME, organism-based; settings: in vivo, 1 h; summary of the method: as §1
[4] = species: Mus musculus; assay: Biodistribution of [18F]-radiolabeled compound in the mouse bone after 90 minutes (average uptake in (%injected dose)/(% body weight); assay type: ADME, organism-based, Bone element; settings: in vivo, 1.5 h; summary of the method: as §1
[5] = species: Mus musculus; assay: Biodistribution of [18F]-radiolabeled compound in the mouse lung after 5 minutes (average uptake in (%injected dose)/(% body weight); assay type: ADME, organism-based; settings: in vivo; summary of the method: as §1
[6] = species: Mus musculus; assay: Biodistribution of [18F]-radiolabeled compound in the mouse bone after 15 minutes (average uptake in (%injected dose)/(% body weight); assay type: ADME, organism-based, Bone element; settings: in vivo, 0.25 h; summary of the method: as §1
[7] = species: Mus musculus; assay: Biodistribution of [18F]-radiolabeled compound in the mouse muscle after 5 minutes (average uptake in (%injected dose)/(% body weight); assay type: ADME, organism-based, Muscle tissue; settings: in vivo; summary of the method: as §1
[8] = species: Mus musculus; assay: Biodistribution of [18F]-radiolabeled compound in the mouse kidney after 60 minutes (average uptake in (%injected dose)/(% body weight); assay type: ADME, organism-based; settings: in vivo, 1 h; summary of the method: as §1
[9] = species: Mus musculus; assay: Biodistribution of [18F]-radiolabeled compound in the mouse spleen after 5 minutes (average uptake in (%injected dose)/(% body weight); assay type: ADME, organism-based; settings: in vivo; summary of the method: as §1
[10] = Ratio between Vmax and Km; assay type: ADME
Summary of the method: (§2)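 Rat liver MAO (crude P2 mitochondrial fraction from adult male Wistar rats, in pH 7.4 phosphate buffer) incubated with substrate at 30 μM to 5 mM; colorimetric detection of H2O2 formed. Blanks contained 0.1 mM pargyline. Vmax and Km from linear regression of Lineweaver-Burk plots; means ± SE of n separate experiments; ANOVA with post-hoc Scheffe test.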

[11] = species: Mus musculus; assay: Biodistribution of [18F]-radiolabeled compound in the mouse intestine after 60 minutes (average uptake in (%injected dose)/(% body weight); assay type: ADME, organism-based; settings: in vivo, 1 h; summary of the method: as §1
[12] = species: Mus musculus; assay: Biodistribution of [18F]-radiolabeled compound in the mouse blood after 60 minutes (average uptake in (%injected dose)/(% body weight); assay type: ADME, organism-based; settings: in vivo, 1 h; summary of the method: as §1
[13] = species: Mus musculus; assay: Biodistribution of [18F]-radiolabeled compound in the mouse intestine after 15 minutes (average uptake in (%injected dose)/(% body weight); assay type: ADME, organism-based; settings: in vivo, 0.25 h; summary of the method: as §1
[14] = species: Mus musculus; assay: Biodistribution of [18F]-radiolabeled compound in the mouse lung after 15 minutes (average uptake in (%injected dose)/(% body weight); assay type: ADME, organism-based; settings: in vivo, 0.25 h; summary of the method: as §1
[15] = species: Mus musculus; assay: Biodistribution of [18F]-radiolabeled compound in the mouse brain after 60 minutes (average uptake in (%injected dose)/(% body weight); assay type: ADME, organism-based; settings: in vivo, 1 h; summary of the method: as §1
[16] = species: Mus musculus; assay: Biodistribution of [18F]-radiolabeled compound in the mouse liver after 60 minutes (average uptake in (%injected dose)/(% body weight); assay type: ADME, organism-based; settings: in vivo, 1 h; summary of the method: as §1
[17] = species: Mus musculus; assay: Biodistribution of [18F]-radiolabeled compound in the mouse intestine after 90 minutes (average uptake in (%injected dose)/(% body weight); assay type: ADME, organism-based; settings: in vivo, 1.5 h; summary of the method: as §1
[18] = species: Mus musculus; assay: Biodistribution of [18F]-radiolabeled compound in the mouse heart after 5 minutes (average uptake in (%injected dose)/(% body weight); assay type: ADME, organism-based; settings: in vivo; summary of the method: as §1
[19] = species: Rattus norvegicus; assay: Maximal rate (Vmax) for oxidation by rat liver MAO (results are means of number of separate experiments, n=4) (*p<0.01); assay type: ADME; summary of the method: as §2
[20] = species: Mus musculus; assay: Biodistribution of [18F]-radiolabeled compound in the mouse intestine after 5 minutes (average uptake in (%injected dose)/(% body weight); assay type: ADME, organism-based; settings: in vivo; summary of the method: as §1
[21] = species: Mus musculus; assay: Biodistribution of [18F]-radiolabeled compound in the mouse spleen after 90 minutes (average uptake in (%injected dose)/(% body weight); assay type: ADME, organism-based; settings: in vivo, 1.5 h; summary of the method: as §1
[22] = species: Mus musculus; assay: Biodistribution of [18F]-radiolabeled compound in the mouse lung after 60 minutes (average uptake in (%injected dose)/(% body weight); assay type: ADME, organism-based; settings: in vivo, 1 h; summary of the method: as §1
[23] = species: Mus musculus; assay: Biodistribution of [18F]-radiolabeled compound in the mouse blood after 15 minutes (average uptake in (%injected dose)/(% body weight); assay type: ADME, organism-based; settings: in vivo, 0.25 h; summary of the method: as §1
[24] = species: Mus musculus; assay: Biodistribution of [18F]-radiolabeled compound in the mouse kidney after 15 minutes (average uptake in (%injected dose)/(% body weight); assay type: ADME, organism-based; settings: in vivo, 0.25 h; summary of the method: as §1
[25] = species: Mus musculus; assay: Biodistribution of [18F]-radiolabeled compound in the mouse kidney after 90 minutes (average uptake in (%injected dose)/(% body weight); assay type: ADME, organism-based; settings: in vivo, 1.5 h; summary of the method: as §1
[26] = species: Mus musculus; assay: Biodistribution of [18F]-radiolabeled compound in the mouse brain after 15 minutes (average uptake in (%injected dose)/(% body weight); assay type: ADME, organism-based; settings: in vivo, 0.25 h; summary of the method: as §1

With CN1CC=C(c2ccccc2CF)CC1 the Time [1] was 1.91 min, the Time [2] was 0.76 min and the Time [3] was 0.93 min. For the same molecule, the Time [4] was 3.32 min, the Time [5] was 6.33 min and the Time [6] was 1.58 min. It also gave a Time [7] of 0.61 min, a Time [8] of 0.94 min and a Time [9] of 1.37 min. For the same molecule, the Ratio [10] was 3.83, the Time [11] was 0.88 min and the Time [12] was 0.31 min. For the same molecule, the Time [13] was 1.99 min, the Time [14] was 3.83 min and the Time [15] was 0.65 min. It also gave a Time [16] of 0.72 min, a Time [17] of 2.32 min and a Time [18] of 2.54 min. For the same molecule, the Vmax [19] was 609 nM hr-1 (mg of protein)-1, the Time [20] was 1.36 min and the Time [21] was 0.95 min. For the same molecule, the Time [22] was 1.6 min, the Time [23] was 0.66 min and the Time [24] was 2.64 min. It also gave a Time [25] of 0.72 min and a Time [26] of 0.82 min.

Reference: ChEMBL document CHEMBL1126990, “Design and synthesis of 18F-labeled neurotoxic analogs of MPTP” (J Med Chem, 1993)
